ASAP1 GAP inh: ASAP1 ArfGAP inhibition. Q9ULH1. ASAP1-stimulated ARF1 GTP hydrolysis, GDP FP detection. inhibition, % at 16.5 µM. actives 0.19% (n = 360,000); in the data active means inhibition above about 25%
PAFAH1B2 FP inh: blocks human PAF acetylhydrolase 1b catalytic subunit 2. AID 492953. actives 1.2% (n = 340,000). recombinant PAFAH1B2, FP-rhodamine activity probe, fluorescence polarization. inhibition, % at 3.39 µM. P68402;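 active means inhibition above the mean of all tested compounds plus 3 SD, cut at about 24% in these data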
Target sequence (P68402 whole entry, looked up): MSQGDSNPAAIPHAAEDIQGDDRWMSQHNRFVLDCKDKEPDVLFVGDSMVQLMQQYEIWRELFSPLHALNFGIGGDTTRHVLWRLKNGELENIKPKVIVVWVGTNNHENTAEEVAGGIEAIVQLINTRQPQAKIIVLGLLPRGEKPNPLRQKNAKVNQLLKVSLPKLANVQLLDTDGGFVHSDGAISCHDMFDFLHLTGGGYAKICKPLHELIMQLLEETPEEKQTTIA
ARFGAP1 inhibitor: rat ARFGAP1 inhibition. Q62848. Arfgap1-stimulated ARF1 GTP hydrolysis, GDP FP detection. inhibition, % at 16.5 µM. actives 0.26% (n = 360,000). AID 651572;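 active means inhibition above a per-plate limit, mean inhibition of low control wells plus 3 SD, cut at about 25% in these data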
Target sequence (Q62848 1-136 limits assumed): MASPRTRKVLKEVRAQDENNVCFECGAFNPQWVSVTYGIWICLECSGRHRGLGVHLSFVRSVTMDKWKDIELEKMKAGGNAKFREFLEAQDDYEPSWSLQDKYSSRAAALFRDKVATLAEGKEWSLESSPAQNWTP
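Material – truncated rat Arfgap1 GAP domain · Buffer or medium – HEPES-based buffer, pH 7.5 · Reagent – human ARF1(Δ1-17)-GTP substrate · Dosing – 16.5 µM single point, 1.26% DMSO · Schedule – GTP hydrolysis reaction 2 h at 25 °C · Technique – GDP detection by fluorescence polarization · Benchmarks – No-Arfgap1 wells (100%) versus DMSO full-reaction wells (0%) · Repeats – single replicate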
PAFAH2 inh: PAFAH2 (human) inhibition; Q99487; recombinant PAFAH2, FP-rhodamine activity probe, fluorescence polarization; inhibition, % at 3.39 µM; actives 0.99% (n = 340,000); AID 492956;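 active means inhibition above the mean over all tested compounds plus 3 SD, cut at about 30% in these data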;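 further: inhibitors block probe labeling of enzyme so polarization drops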
pPAFAH inh: inhibitors of human plasma PAF acetylhydrolase (pPAFAH); AID 463082; recombinant pPAFAH, FP-rhodamine probe fluorescence polarization; Q13093; actives 1.5% (n = 330,000); inhibition, % at 3.39 µM;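 active means inhibition above the mean inhibition across the screen plus 3 SD, cut at about 25% in these data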;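 further: inhibitors block binding of the rhodamine activity-based probe so polarization drops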
PAFAH1B3 inh: PAFAH1B3 (human) inhibition | recombinant PAFAH1B3, FP-rhodamine probe, fluorescence polarization | AID 492972 | Q15102 | inhibition, % at 3.39 µM | actives 0.28% (n = 340,000);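 active means inhibition above the screen-wide average of all tested compounds plus 3 SD, cut at about 25% in these data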
Target sequence (Q15102 whole entry, looked up): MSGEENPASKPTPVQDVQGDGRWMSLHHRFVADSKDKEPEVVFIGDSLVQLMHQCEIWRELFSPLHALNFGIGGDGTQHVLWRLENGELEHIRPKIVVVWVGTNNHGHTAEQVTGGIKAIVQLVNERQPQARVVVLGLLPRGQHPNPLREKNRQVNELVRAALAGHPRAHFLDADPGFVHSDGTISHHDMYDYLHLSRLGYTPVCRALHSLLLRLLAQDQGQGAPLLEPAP
Of the large screens only hits and unclear results are named; the others gave an inactive call. An excerpt weighted towards active compounds, which were near 2.7% of everything screened.

Cc1ccc(C(=O)O)cc1-c1ccc(/C=C2/NC(=O)N(c3ccccc3)C2=O)o1	pPAFAH inh 28.9
C[C@@H]1CN([C@H](C)CO)C(=O)c2cc(NS(=O)(=O)c3ccc(F)cc3)ccc2O[C@@H]1CN(C)Cc1ccc(Cl)c(Cl)c1	PAFAH1B2 FP inh 24.6, pPAFAH inh 29.3
COC(=O)CCC(=O)OC1(C)C(=O)C=C2C=C(C3CC3)OC=C2C1=O (stereo not given)	pPAFAH inh 26 (no result: ASAP1 GAP inh, PAFAH1B2 FP inh, ARFGAP1 inhibitor, PAFAH2 inh, PAFAH1B3 inh)
O=C(Cc1cccs1)N=Nc1c(O)[nH]c2ccccc12	none
CC(=O)C1=C(C)N(Cc2ccc(F)cc2)C(=S)NC1c1ccc(Br)cc1 (stereo not given)	none (no result: PAFAH1B2 FP inh, PAFAH2 inh, pPAFAH inh, PAFAH1B3 inh)
Cc1nnc2ccc(-c3ccc(NC(=O)Cc4cccs4)cc3)nn12	pPAFAH inh 27
CC(C)N(Cc1ccccc1)C(=O)COC(=O)/C=C/c1cnc2ccccc2n1	none
Cc1cc(=O)[nH]c2ccc(S(=O)(=O)Nc3ccccc3)cc12	pPAFAH inh 26.1
COc1ccc(-n2nnnc2SCC(=O)c2ccc(O)c(O)c2)cc1	pPAFAH inh 30
COC(=O)c1sc(-c2ccc(C(C)(C)C)cc2)cc1NC(=O)CSCC(=O)O	pPAFAH inh 32.2
Cc1cc(-c2ccccc2)c2ccc(NC(=O)C(C)(C)C)nc2n1	PAFAH1B2 FP inh 32.6
O=C(CN1CCN(Cc2ccc(F)cc2Cl)C1=O)NCCc1ccc(Cl)cc1	pPAFAH inh 34
COc1ccc(OC)c(N(CCN2C(=O)c3ccccc3C2=O)C(=O)C2CCC(=O)C2C)c1 (stereo not given)	none (no result: PAFAH1B2 FP inh, PAFAH2 inh, pPAFAH inh, PAFAH1B3 inh)
CCOc1ccc(NS(=O)(=O)c2cc3c4c(c2)C(C)C(=O)N4CCC3)cc1 (stereo not given)	pPAFAH inh 25.9
Cc1cccc(C2=NN(c3ccc(Br)cc3)[C@@H](C(=O)N3CCOC3=O)[C@@H]2c2ccccc2)c1	pPAFAH inh 29 (no result: ASAP1 GAP inh, ARFGAP1 inhibitor)
CC12CCC(C/C1=N\N=C1\NC(=O)/C(=C\c3cccc(Br)c3)S1)C2(C)C (stereo not given)	pPAFAH inh 26.9
Cc1ccc(S(=O)(=O)NC(C)c2ccccc2)cc1[N+](=O)[O-] (stereo not given)	PAFAH1B2 FP inh 24
COc1ccc(/C=C2\SC(=O)N(CCNC(=O)C3CSC4(C)CCC(=O)N34)C2=O)cc1 (stereo not given)	none
COC(=O)c1cc(S(=O)(=O)NCC2CCN(Cc3cccc(F)c3)CC2)cn1C	none
Cc1cccc(C)c1NC(=O)CN(C)C(=O)c1cccc(NS(=O)(=O)c2ccccc2)c1	pPAFAH inh 30
N=C1/C(=C\c2coc3ccc(O)cc3c2=O)C(=O)N=C2SC=CN12	pPAFAH inh 26
C=CCn1c(SCC(=O)c2ccc(O)c(O)c2)nnc1-c1ccc(C)cc1	pPAFAH inh 28
CC(=O)Nc1cc(OC(C)=O)c2nonc2c1OC(C)=O	PAFAH1B2 FP inh 34.0, PAFAH1B3 inh 68.4
CCCCNC(=O)N1CCc2ccccc2C1	none
Cc1ccccc1C1NC(=S)NC2=C1C(=O)CCC2 (stereo not given)	none
NC(=O)c1ccc(NC(=O)COC(=O)c2ccc3c(c2)OCCO3)cc1	none
COc1ccc(C2C(C#N)=C(N)Oc3cc(N)ccc32)cc1 (stereo not given)	none (no result: pPAFAH inh)
CCC(OC(=O)c1nsc(Cl)c1Cl)C(=O)NCc1cccs1 (stereo not given)	pPAFAH inh 28
Cc1cccc(N2CCN(C(=O)c3ccc4nc(-c5ccco5)c(-c5ccco5)nc4c3)CC2C)c1 (stereo not given)	pPAFAH inh 26.3
CC(C)C[C@H]1COc2cc(NCCO)ccc2S(=O)(=O)N1	none (no result: PAFAH1B2 FP inh, PAFAH2 inh, pPAFAH inh, PAFAH1B3 inh)
Cc1ccc(C)c2c1cc(C)c1nnc(SCC(=O)Nc3nc4c(s3)CCCC4)n12	none
COc1ccc(C[C@H]2CN3C(=NC[C@@H]3C(C)C)N2C[C@H](C)NC(=O)c2ccc(C)c(Br)c2)cc1	none
COCCN=c1scc(-c2ccccc2)n1/N=C/c1c[nH]c2ccccc12	none
CC1(C)Cc2ccccc2C2=C(C(=O)N3CCCCCC3)C(=O)C(=O)N21	PAFAH1B2 FP inh 61.4
COC(=O)c1ccc(S(=O)(=O)NCc2ccc(OC)cc2)n1C	PAFAH1B2 FP inh 28.7
COc1cccc(-c2nc(-c3cccc(C)c3)nc3cc(Cl)ccc23)c1	none (no result: PAFAH1B2 FP inh, PAFAH2 inh, pPAFAH inh, PAFAH1B3 inh)
CCOC(=O)N1CCN(C(=O)c2ccc3c(=O)n(CCOC)c(=O)[nH]c3c2)CC1	none
O=c1c2cc(NC(=S)NC3CCCC3)ccc2nc2n1CCCCC2	none
Cn1c(=O)c(C#N)c(-c2ccc(F)cc2)c2cc(C(=O)c3cc(Cl)cc(Cl)c3O)cnc21	pPAFAH inh 26.2
CN(C)c1ccc(Cc2cc3c(O)ccc(O)c3cc(Cc3ccc(N(C)C)cc3)c2=O)cc1	PAFAH2 inh 39, PAFAH1B3 inh 34 (no result: pPAFAH inh)
CCOc1ccc(S(=O)(=O)N(C)c2ccc(OCC(=O)Nc3ccc4[nH]c(=O)[nH]c4c3)cc2)cc1	none
O=C1S/C(=C\c2ccc(O)c([N+](=O)[O-])c2)C(=O)N1c1ccccc1Cl	pPAFAH inh 33.5
Cc1ccc(C)n1NC(=O)c1ccccc1O	pPAFAH inh 32.3
COc1ccc(NC(=O)Cc2cccc(F)c2)cc1S(=O)(=O)Nc1ccccc1Cl	pPAFAH inh 30
COC(=O)c1c(NC(=O)C2CC(=O)NN2Cc2ccccc2)sc(C)c1C (stereo not given)	none
Cc1ccc(C(=O)N2CCC[C@@H]2C(=O)N2CCC[C@@H]2C(=O)NCc2ccccc2)cc1	none (no result: PAFAH1B2 FP inh, PAFAH2 inh, pPAFAH inh, PAFAH1B3 inh)
COC(=O)CC#C[C@H](C)[C@@H](NS(=O)(=O)c1ccc(C)cc1)C1CCCCC1	none (no result: PAFAH1B2 FP inh, PAFAH2 inh, pPAFAH inh, PAFAH1B3 inh)
CCCN1CCC(NC23CC4CC(CC(C4)C2)C3)CC1	none (no result: ASAP1 GAP inh, PAFAH1B2 FP inh, ARFGAP1 inhibitor, PAFAH2 inh, PAFAH1B3 inh)
O=S(=O)(Nc1ccc(Cc2ccncc2)cc1)c1ccc(Cl)c(Cl)c1	pPAFAH inh 25
O=c1c2cc(NC(=S)NC3CCCCC3)ccc2nc2n1CCCCC2	PAFAH1B2 FP inh 27.9
C[C@@H]1COC(=O)[C@@H](Cc2ccc(F)cc2)C/C=C\C[C@@H](CC(=O)N(CCO)Cc2ccccc2)C(=O)N1	none
O=S(=O)(NCCCNS(=O)(=O)c1c(F)cccc1F)c1ccc2c(c1)OCCO2	none
CCc1ccc(OC)c(S(=O)(=O)Nc2ccc(Cc3ccncc3)cc2)c1	pPAFAH inh 26
CN(Cc1ccc(F)cc1)C(=O)c1cccc(NS(=O)(=O)c2ccccc2)c1	pPAFAH inh 25
